# In ChEMBL document CHEMBL1156961, “Inhibition of Escherichia coli glycosyltransferase MurG and Mycobacterium tuberculosis Gal transferase by uridine-linked transition state mimics” (Bioorg Med Chem, 2010):
# Active and inactive are the calls of the source. The rule behind the calls is not given here.
# Legend:
# [1] = biological target: T1, Galactofuranosyltransferase GlfT2 (Mycobacterium tuberculosis) (UniProt O53585); assay: Inhibition of Mycobacterium tuberculosis GlfT2 assessed as incorporation of [14C]Gal at 1 mM by scintillation counting
# T1 sequence (whole entry): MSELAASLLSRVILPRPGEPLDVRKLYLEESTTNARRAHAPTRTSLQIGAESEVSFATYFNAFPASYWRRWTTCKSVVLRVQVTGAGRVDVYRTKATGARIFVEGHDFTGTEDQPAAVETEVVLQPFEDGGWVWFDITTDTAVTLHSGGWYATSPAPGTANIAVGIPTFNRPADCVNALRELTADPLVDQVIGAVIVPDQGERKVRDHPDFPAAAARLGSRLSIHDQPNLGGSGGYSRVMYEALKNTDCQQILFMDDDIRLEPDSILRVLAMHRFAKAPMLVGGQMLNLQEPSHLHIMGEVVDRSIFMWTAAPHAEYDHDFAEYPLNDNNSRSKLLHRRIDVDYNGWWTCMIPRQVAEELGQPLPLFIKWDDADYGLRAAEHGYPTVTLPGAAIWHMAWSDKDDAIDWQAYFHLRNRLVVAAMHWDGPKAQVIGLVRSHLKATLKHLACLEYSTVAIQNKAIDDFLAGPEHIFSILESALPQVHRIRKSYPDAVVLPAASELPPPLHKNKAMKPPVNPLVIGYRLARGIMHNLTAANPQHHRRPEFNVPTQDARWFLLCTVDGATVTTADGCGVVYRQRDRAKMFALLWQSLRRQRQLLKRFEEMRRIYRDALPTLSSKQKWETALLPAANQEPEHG
# Escherichia coli [2] = assay: Inhibition of Escherichia coli recombinant C terminal His-tagged MurG expressed in Escherichia coli C43 assessed as inhibition of […] labelled lipid intermediate 2 formation at 1 mM over 15 mins by scintillation counting
# [3] = Inhibition of Escherichia coli recombinant C terminal His-tagged MurG expressed in Escherichia coli C43 assessed as inhibition of [3H]UDPGlc labelled lipid intermediate 2 formation over 15 mins by scintillation counting
# Bacillus subtilis = assay: Antibacterial activity against Bacillus subtilis W23 at 100 ug/ml after 24 hrs; format: functional, organism-based
# How it was run: (§1)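 LB broth culture grown overnight at 37 °C from a single colony, diluted to 2% in fresh LB and mixed 1:1 with sterile aqueous compound (200 μg/ml or 1 mg/ml solution) or water. Incubated at 37 °C, growth followed by OD595 at 3, 6 and 24 h.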
# Pseudomonas putida = assay: Antibacterial activity against Pseudomonas putida ATCC 33015 at 100 ug/ml after 24 hrs; format: functional, organism-based; how it was run: as §1
# Escherichia coli [4] = assay: Antibacterial activity against Escherichia coli BL21 at 100 ug/ml after 24 hrs; format: functional, organism-based; how it was run: as §1
SMILES,inhibition [1] [%],other results
C[C@@]1(C(=O)NCC(=O)NC[C@H]2O[C@@H](n3ccc(=O)[nH]c3=O)[C@H](O)[C@@H]2O)N[C@H]([C@H](O)CO)[C@@H]2C(=O)N(c3ccccc3)C(=O)[C@@H]21,0,–
COc1cccc([C@H]2N[C@@](C)(C(=O)NCC(=O)NC[C@H]3O[C@@H](n4ccc(=O)[nH]c4=O)[C@H](O)[C@@H]3O)[C@H]3C(=O)N(c4ccccc4)C(=O)[C@@H]23)c1OC,0,–
COC(=O)[C@@H]1[C@@H]2C(=O)N(CC(=O)NC[C@H]3O[C@@H](n4ccc(=O)[nH]c4=O)[C@H](O)[C@@H]3O)C(=O)[C@@H]2N[C@@H]1c1ccccc1,80,inhibition (Escherichia coli [2]): 0%
COC(=O)[C@@H]1[C@@H]2C(=O)N(CC(=O)NC[C@H]3O[C@@H](n4ccc(=O)[nH]c4=O)[C@H](O)[C@@H]3O)C(=O)[C@@H]2N[C@@H]1c1ccc(OC)c(OC)c1,0,IC50 [3]: 4 mM
COC(=O)[C@@H]1[C@@H]2C(=O)N(CC(=O)NC[C@H]3O[C@@H](n4ccc(=O)[nH]c4=O)[C@H](O)[C@@H]3O)C(=O)[C@@H]2N[C@@H]1c1ccccc1OC,0,inhibition (Escherichia coli [2]): 0%
COc1ccccc1[C@H]1N[C@@](C)(COC(=O)CCC(=O)OC[C@H]2O[C@@H](n3ccc(=O)[nH]c3=O)[C@H](O)[C@@H]2O)[C@H]2C(=O)N(c3ccccc3)C(=O)[C@@H]12 (mixture of isomers),0,–
COc1ccccc1[C@H]1N[C@@](C)(COC(=O)CC(=O)OC[C@H]2O[C@@H](n3ccc(=O)[nH]c3=O)[C@H](O)[C@@H]2O)[C@H]2C(=O)N(c3ccccc3)C(=O)[C@@H]12,0,–
COc1ccccc1[C@H]1N[C@@](C)(C(=O)N2CCC[C@H]2C(=O)NC[C@H]2O[C@@H](n3ccc(=O)[nH]c3=O)[C@H](O)[C@@H]2O)[C@H]2C(=O)NC(=O)[C@@H]12,–,IC50 [3]: > 5 mM
COC(=O)[C@@H]1[C@@H]2C(=O)N(CC(=O)NC[C@H]3O[C@@H](n4ccc(=O)[nH]c4=O)[C@H](O)[C@@H]3O)C(=O)[C@@H]2N[C@@H]1c1cccc(OC)c1OC,–,inhibition (Escherichia coli [2]): 0%
COc1ccccc1[C@H]1N[C@@](C)(C(=O)NCC(=O)NC[C@H]2O[C@@H](n3ccc(=O)[nH]c3=O)[C@H](O)[C@@H]2O)[C@H]2C(=O)N(c3ccccc3)C(=O)[C@@H]12 (mixture of isomers),0,Activity (Bacillus subtilis): inactive; Activity (Pseudomonas putida): inactive; Activity (Escherichia coli [4]): inactive
COC(=O)[C@H]1[C@@H](c2ccccc2OC)N[C@@](C)(C(=O)N2CCC[C@H]2C(=O)NC[C@H]2O[C@@H](n3ccc(=O)[nH]c3=O)[C@H](O)[C@@H]2O)[C@H]1C(=O)OC,0,–
COC(=O)[C@@H]1[C@H]2C(=O)N(CC(=O)NC[C@H]3O[C@@H](n4ccc(=O)[nH]c4=O)[C@H](O)[C@@H]3O)C(=O)[C@@H]2N[C@@H]1c1ccccc1OC,0,inhibition (Escherichia coli [2]): 22%
COC(=O)[C@H]1[C@@H](c2ccccc2OC)N[C@@](C)(C(=O)NCC(=O)NC[C@H]2O[C@@H](n3ccc(=O)[nH]c3=O)[C@H](O)[C@@H]2O)[C@@H]1C(=O)OC (mixture of isomers),0,IC50 [3]: > 5 mM
COC(=O)[C@H]1[C@@H](c2ccccc2OC)N[C@@](C)(C(=O)N2CCC[C@H]2C(=O)NC[C@H]2O[C@@H](n3ccc(=O)[nH]c3=O)[C@H](O)[C@@H]2O)[C@@H]1C(=O)OC (mixture of isomers),0,–
